Experimental data from ChEMBL document CHEMBL4610116, “Salicylanilide Analog Minimizes Relapse of Clostridioides difficile Infection in Mice” (J Med Chem, 2020).
In brackets after ≈: the same amount, converted by molar mass. Activity calls are given as the source filed them. No cut-off for these calls is given here.

Legend:
Clostridioides difficile [1] = assay: (§1) Suppression of relapse of Clostridioides difficile 630 infection in cefoperazone-treated C57BL/6J mouse model of recurrent Clostridioides difficile 630 infection assessed as reduction in toxin activity in cecal content at 5 mg/kg, po for 5 days from day 4 to 9 after infection with spores measured on day day 14; format: functional, organism-based
In short: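 Mice challenged with strain 630 spores after cefoperazone; drug given 5 mg/kg by gavage, days 4–9, vehicle hydroxypropyl-cyclodextrin. Cecal content at day 14 diluted 1:10 in PBS, filtered, then serially diluted to 10⁻⁶. Dilutions preincubated 40 min at room temperature with PBS or antitoxin, then added to Vero cells overnight at 37°C. Titer is the reciprocal of the highest dilution rounding 80% of cells.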

[2] = Clearance in non-antibioticc-treated C57Bl/6J mouse at 0.3 mg/kg, iv and measured after 5 mins to 24 hrs by LC/MS-SRM analysis; format: ADME, organism-based; conditions: in vivo
In short: (§2)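 Non-antibiotic-treated C57Bl/6J mice given a single i.v. dose of 0.3 mg/kg; n = 3 per time point. Bled at 5, 10, 30 min and 1, 2, 4, 8, 24 h. Plasma mixed with 2 volumes acetonitrile containing internal standard, centrifuged, supernatant quantified by LC/MS-SRM.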

[3] = Half life in cefoperazone-treated C57Bl/6J mouse at 1 mg/kg, po dosed each day for 5 days by LC/MS-SRM analysis; format: ADME, organism-based; conditions: in vivo
In short: (§3)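 C57Bl/6J mice pre-treated with cefoperazone 0.5 mg/mL in drinking water for 10 days, then a 2-day washout. Oral dose of 1 mg/kg given daily for 5 days. Bled at 5, 10, 30 min and 1, 2, 4, 10, 24 h after dosing on the first and final days; n = 3 per time point. Plasma mixed with 2 volumes acetonitrile containing internal standard, centrifuged, supernatant analysed by LC/MS-SRM.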

[4] = Cmax in non-antibioticc-treated C57Bl/6J mouse at 0.3 mg/kg, iv and measured after 5 mins to 24 hrs by LC/MS-SRM analysis; format: ADME, organism-based; parameters: dose 0.3 mg/kg, route intravenous; conditions: in vivo; in short: as §2
Clostridioides difficile [5] = assay: as §1, with “incidence of animals with microbial load (total vegetative cells plus spores) load below the limit of detection” for “reduction in toxin activity in cecal content”, “13 post drug cessation” for “day 14”; format: functional
In short: (§4)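 Five-week-old C57BL/6J mice of both sexes given cefoperazone 0.5 mg/ml in drinking water for 5 days, then a 2-day washout. Oral challenge with C. difficile 630 spores on day 0. Oral gavage in 2-(hydroxypropyl)-cyclodextrin vehicle on days 4–9; n = 6 per group. Body weight recorded daily. Feces or cecal contents suspended 1:10 in PBS, serially diluted and plated on TCCFA, incubated anaerobically at 37°C for 24 h; results as CFU/g.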

Clostridioides difficile [6] = assay: (§5) Suppression of relapse of Clostridioides difficile 630 infection in cefoperazone-treated C57BL/6J mouse model of recurrent Clostridioides difficile 630 infection assessed as reduction in body weight loss at 5 mg/kg, po for 5 days from day 4 to 9 after infection with spores; format: functional, organism-based; in short: as §4
[7] = (§6) Effect on gut microbiota in cefoperazone-treated C57BL/6J mouse model of recurrent Clostridioides difficile 630 infection assessed as increase in abundance of group-Ruminococcaceae at 5 mg/kg, po for 5 days from day 4 to 9 after infection with spores measured on day day 14 by 16S rRNA Illumina sequencing analysis; format: ADME, organism-based; conditions: in vivo, 120 h
In short: (§7)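 Recurrent CDI model in cefoperazone-treated C57BL/6J mice challenged with strain 630 and gavaged on days 4–9 (n = 6 per group). Cecal tissue snips collected at necropsy underwent 16S rRNA gene community sequencing on Illumina MiSeq.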

[8] = Ratio of Cmin in cecum of cefoperazone-treated C57Bl/6J mouse at 1 mg/kg, po dosed each day for 5 days and measured over 24 hrs post last dose by LC/MS-SRM analysis to MIC for antimicrobial activity against Clostridioides difficile CD10463 incubated for 20 to 24 hrs by broth microdilution method; format: ADME, organism-based; conditions: in vivo
[9] = Cmax in cefoperazone-treated C57Bl/6J mouse at 1 mg/kg, po dosed each day for 5 days by LC/MS-SRM analysis; format: ADME, organism-based; parameters: dose 1 mg/kg, route oral; conditions: in vivo; in short: as §3
[10] = Volume of distribution at steady state in non-antibioticc-treated C57Bl/6J mouse at 0.3 mg/kg, iv and measured after 5 mins to 24 hrs by LC/MS-SRM analysis; format: ADME, organism-based; conditions: in vivo; in short: as §2
Clostridioides difficile [11] = assay: as §5, with “microbial load (total vegetative cells plus spores)” for “body weight loss”; format: functional, organism-based; in short: as §4
Clostridioides difficile [12] = assay: as §1, with “group-Proteobacteria level” for “toxin activity in cecal content”; format: functional, organism-based; in short: as §7
Clostridioides difficile [13] = assay: Antimicrobial activity against Clostridioides difficile CD10463 incubated for 20 to 24 hrs by broth microdilution method; format: functional
In short: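 Broth microdilution in pre-reduced BHIS using two-fold serial dilutions and ~5 × 10⁵ cfu/mL inoculum. Incubated 20–24 h at 37°C, anaerobic (8% H₂, 8% CO₂, 84% N₂). MIC read by the Lambert-Pearson method; duplicates.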

[14] = Toxicity in sheep RBC assessed as induction of hemolysis at 0.625 to 80 uM incubated for 1 hr at 37 degC relative to control; format: cell-based, Ovis aries, Erythrocyte; conditions: sheep red blood cells (erythrocytes), read-out: Activity
In short: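 Sheep erythrocytes washed three times in PBS pH 7.4. A 3% suspension mixed 1:1 with compound in PBS, final 0.625–80 µM, for 1 h at 37°C. Centrifuged at 500 × g and supernatant absorbance read at 540 nm. 1% Triton X-100 served as positive control and 1.6% DMSO in PBS as negative control.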

[15] = Tmax in non-antibioticc-treated C57Bl/6J mouse at 0.3 mg/kg, iv and measured after 5 mins to 24 hrs by LC/MS-SRM analysis; format: ADME, organism-based; conditions: in vivo; in short: as §2
[16] = as §6, with “phylum Firmicutes” for “group-Ruminococcaceae”; format: ADME, organism-based; conditions: in vivo, 120 h; in short: as §7
[17] = as §6, with “Lachnospiraceae” for “group-Ruminococcaceae”; format: ADME, organism-based; conditions: in vivo, 120 h; in short: as §7
[18] = MRT in cefoperazone-treated C57Bl/6J mouse at 1 mg/kg, po dosed each day for 5 days by LC/MS-SRM analysis; format: ADME, organism-based; conditions: in vivo; in short: as §3
Clostridioides difficile [19] = assay: as §1, with “histopathological summary scores” for “toxin activity in cecal content”; format: functional, organism-based
In short: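 Recurrent CDI model in cefoperazone-treated C57BL/6J mice challenged with strain 630 and gavaged on days 4–9 (n = 6 per group). At necropsy on day 14, H&E-stained cecum and colon scored 0–4 each for edema, inflammatory cell infiltration and epithelial damage. Scoring done blinded by a veterinary pathologist.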

[20] = Effect on gut microbiota in cefoperazone-treated C57BL/6J mouse model of recurrent Clostridioides difficile 630 infection assessed as increase in alpha-diversity at 5 mg/kg, po for 5 days from day 4 to 9 after infection with spores measured on day day 14 by 16S rRNA Illumina sequencing analysis; format: ADME, organism-based; conditions: in vivo, 120 h; in short: as §7
Clostridioides difficile [21] = assay: as §1, with “group-Bacteroidaceae level” for “toxin activity in cecal content”; format: functional, organism-based; in short: as §7
[22] = Instantaneous volume of distribution in non-antibioticc-treated C57Bl/6J mouse at 0.3 mg/kg, iv and measured after 5 mins to 24 hrs by LC/MS-SRM analysis; format: ADME, organism-based; conditions: in vivo; in short: as §2

## O=C(Nc1cc(C(F)(F)F)c(Oc2ccc(Cl)cc2)c(C(F)(F)F)c1)c1cc(Cl)cc(Cl)c1O
Clostridioides difficile [1]
  Activity: Active
[2]
  clearance: 1 mL/min/kg
[3]
  half-life: 10.7 h
[4]
  Cmax: 1630 nM
Clostridioides difficile [5]
  Activity: 50%
Clostridioides difficile [6]
  Activity: Active
[7]
  Activity: Non-Toxic
[8]
  Ratio: 100
[9]
  Cmax: 1780 nM
[10]
  Vdss: 7.9 mL
Clostridioides difficile [11]
  Activity: Active
Clostridioides difficile [12]
  Activity: Active
Clostridioides difficile [13]
  MIC: 0.03 µM (≈ 0.0163 µg/mL)
[14]
  hemolysis at 1 h, up to 80 µM: < 2%
[15]
  Tmax: 0.17 h
[16]
  Activity: Non-Toxic
[17]
  Activity: Non-Toxic
[18]
  MRT: 9.7 h
Clostridioides difficile [19]
  Activity: Active
[20]
  Activity: Non-Toxic
Clostridioides difficile [21]
  Activity: Active
[22]
  Vc: 8.5 mL
